Measurements published in ChEMBL document CHEMBL3091413, “Fine molecular tuning at position 4 of 2H-chromen-2-one derivatives in the search of potent and selective monoamine oxidase B inhibitors” (Eur J Med Chem, 2013).

Experiments:
[1] = target: T1, MAO-A (amine oxidase [flavin-containing] A) (Rattus norvegicus, UniProt P21396); assay: Inhibition of Sprague-Dawley rat MAO-A using Kynuramine as substrate assessed as formation of 4-hydroxyquinoline at 10 uM preincubated for 5 mins prior to substrate addition measured for 5 mins by spectrophotometry; details: rat MAO-A enzyme preparation, probe kynuramine
T1 sequence (P21396 whole entry): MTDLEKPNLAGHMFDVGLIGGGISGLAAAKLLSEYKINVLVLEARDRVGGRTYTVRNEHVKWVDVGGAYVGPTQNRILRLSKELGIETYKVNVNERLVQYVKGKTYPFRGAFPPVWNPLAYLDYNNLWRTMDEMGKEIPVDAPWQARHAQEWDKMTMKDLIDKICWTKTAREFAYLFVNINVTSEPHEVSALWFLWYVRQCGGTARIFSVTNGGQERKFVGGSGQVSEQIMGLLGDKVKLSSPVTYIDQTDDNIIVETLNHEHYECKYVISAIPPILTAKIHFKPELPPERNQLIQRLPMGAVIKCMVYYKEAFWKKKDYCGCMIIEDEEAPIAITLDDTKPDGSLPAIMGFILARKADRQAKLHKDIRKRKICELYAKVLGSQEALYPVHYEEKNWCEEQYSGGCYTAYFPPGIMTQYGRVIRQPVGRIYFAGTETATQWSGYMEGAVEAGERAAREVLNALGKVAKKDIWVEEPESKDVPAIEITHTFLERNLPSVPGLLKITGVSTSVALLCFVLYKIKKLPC

[2] = target: T2, Amine oxidase [flavin-containing] B (Rattus norvegicus, UniProt P19643); assay: Inhibition of Sprague-Dawley rat MAO-B using Kynuramine as substrate assessed as formation of 4-hydroxyquinoline preincubated for 5 mins prior to substrate addition measured for 5 mins by spectrophotometry
T2 sequence (P19643 whole entry): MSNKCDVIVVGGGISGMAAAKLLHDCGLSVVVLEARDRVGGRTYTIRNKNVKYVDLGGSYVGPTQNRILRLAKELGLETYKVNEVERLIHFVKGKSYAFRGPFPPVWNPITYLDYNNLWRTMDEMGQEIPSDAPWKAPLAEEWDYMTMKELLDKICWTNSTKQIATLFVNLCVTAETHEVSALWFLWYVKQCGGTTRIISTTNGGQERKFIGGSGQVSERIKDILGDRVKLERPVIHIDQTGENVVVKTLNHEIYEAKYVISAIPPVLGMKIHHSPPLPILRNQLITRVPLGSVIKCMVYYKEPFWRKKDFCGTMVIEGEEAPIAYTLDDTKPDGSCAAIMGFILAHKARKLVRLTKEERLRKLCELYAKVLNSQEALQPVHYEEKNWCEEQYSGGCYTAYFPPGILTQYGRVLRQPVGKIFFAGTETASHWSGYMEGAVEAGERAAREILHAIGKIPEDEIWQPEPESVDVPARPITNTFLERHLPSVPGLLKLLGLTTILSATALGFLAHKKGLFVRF

[3] = target: T3, Amine oxidase [flavin-containing] A (Rattus norvegicus, UniProt P21396); assay: Inhibition of Sprague-Dawley rat MAO-A using Kynuramine as substrate assessed as formation of 4-hydroxyquinoline preincubated for 5 mins prior to substrate addition measured for 5 mins by spectrophotometry
T3 sequence (P21396 whole entry): T1 sequence (P21396 whole entry)
Method in brief: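 Enzyme source: crude brain mitochondrial fraction from male Sprague-Dawley rats (200-250 g), decapitated. Brains were washed in ice-cold isotonic Na2HPO4/KH2PO4 buffer (pH 7.40) with sucrose, fractionated by differential centrifugation, and stored at -40 °C in isotonic phosphate buffer (pH 7.4) with KCl. Kynuramine oxidation to 4-hydroxyquinoline was monitored spectrophotometrically. Values are the mean of two or three independent experiments.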

Rattus norvegicus = species on record: Rattus norvegicus; assay: Selectivity ratio for Sprague-Dawley rat MAO-B to Sprague-Dawley rat MAO-A
Method in brief: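 Selectivity index is pIC50 MAO-B minus pIC50 MAO-A (ΔpIC50), from the rat brain mitochondrial kynuramine assay.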

Row | Compound | inhibition at 5 min, 10 µM [1] [%] | IC50 ([2]; read-out: pIC50 (converted)) [nM] | IC50 [3] [nM] | Selectivity ratio (Rattus norvegicus) | IC50 ([2]; read-out: IC50) [nM]
1 | CCCOc1cc(=O)oc2cc(OCc3cccc(Br)c3)ccc12 | 0 | 74.1 |  |  | 
2 | CCOC(=O)COc1cc(=O)oc2cc(OCc3cccc(Cl)c3)ccc12 | 0 | 1820 |  |  | 
3 | CCNc1cc(=O)oc2cc(OCc3cccc(Cl)c3)ccc12 |  | 28.2 | 9330 |  | 
4 | CCOC(=O)Nc1cc(=O)oc2cc(OCc3cccc(Cl)c3)ccc12 | 21 | 589 |  |  | 
5 | CCCOc1cc(=O)oc2cc(OCc3cccc(Cl)c3)ccc12 | 5.3 | 61.7 |  |  | 
6 | CCOc1cc(=O)oc2cc(OCc3cccc(F)c3)ccc12 | 25 | 263 |  |  | 
7 | O=C(COc1cc(=O)oc2cc(OCc3cccc(Cl)c3)ccc12)N1CCOCC1 | 3.2 | 12900 |  |  | 
8 | O=c1cc(/C=N/O)c2ccc(OCc3cccc(Cl)c3)cc2o1 | 48 | 219 |  |  | 
9 | CCOc1cc(=O)oc2cc(OCc3cccc(Cl)c3)ccc12 | 2 | 115 |  |  | 
10 | CC(C)Nc1cc(=O)oc2cc(OCc3cccc(Cl)c3)ccc12 | 0 | 7760 |  |  | 
11 | O=C(COc1cc(=O)oc2cc(OCc3cccc(Cl)c3)ccc12)N1CCCCC1 | 9 | 38900 |  |  | 
12 | CN(C)C(=O)Cc1cc(=O)oc2cc(OCc3cccc(Cl)c3)ccc12 | 0 |  |  |  | 
13 | O=c1cc(Cl)c2ccc(OCc3cccc(Cl)c3)cc2o1 |  | 20.9 | 8910 |  | 
14 | COc1cc(=O)oc2cc(OCc3ccccc3)ccc12 | 22 | 100 |  |  | 
15 | O=c1cc(CN2CCOCC2)c2ccc(OCc3cccc(Cl)c3)cc2o1 | 11 | 2290 |  |  | 
16 | CNCc1cc(=O)oc2cc(OCc3cccc(Br)c3)ccc12 | 40 | 11 |  |  | 
17 | N#Cc1cc(=O)oc2cc(OCc3cccc(Cl)c3)ccc12 | 23 | 102 |  |  | 
18 | O=c1cc(O)c2ccc(OCc3cccc(Br)c3)cc2o1 | 0 | 490 |  |  | 
19 | O=c1cc(Nc2ccccc2)c2ccc(OCc3cccc(Cl)c3)cc2o1 | 0 | 9770 |  |  | 
20 | CCc1cc(=O)oc2cc(OCc3cccc(Cl)c3)ccc12 | 48 | 28.8 |  |  | 
21 | O=c1cc(O)c2ccc(OCc3cccc(F)c3)cc2o1 | 0 | 2090 |  |  | 
22 | O=c1cc(CO)c2ccc(OCc3cccc(Br)c3)cc2o1 | 49 | 14.1 |  |  | 
23 | CC(=O)COc1cc(=O)oc2cc(OCc3cccc(Cl)c3)ccc12 | 22 | 26.9 |  |  | 
24 | O=c1cc(CN2CCCC2)c2ccc(OCc3cccc(Cl)c3)cc2o1 | 16 | 1700 |  |  | 
25 | CNc1cc(=O)oc2cc(OCc3cccc(Cl)c3)ccc12 |  | 8.71 | 4070 |  | 
26 | NC(=O)COc1cc(=O)oc2cc(OCc3cccc(Cl)c3)ccc12 |  | 3.31 | 24000 | 7240 | 3.1
27 | Nc1cc(=O)oc2cc(OCc3cccc(Cl)c3)ccc12 |  | 47.9 | 4170 |  | 

Second part, the compound after the results:

Row | inhibition at 5 min, 10 µM [1] [%] | IC50 ([2]; read-out: pIC50 (converted)) [nM] | IC50 [3] [nM] | Selectivity ratio (Rattus norvegicus) | IC50 ([2]; read-out: IC50) [nM] | Compound
28 | 0 |  |  |  |  | CCNC(=O)Nc1cc(=O)oc2cc(OCc3cccc(Cl)c3)ccc12
29 | 8.6 | 316 |  |  |  | CSCOc1cc(=O)oc2cc(OCc3cccc(Cl)c3)ccc12
30 | 3.2 | 204 |  |  |  | CCCNCc1cc(=O)oc2cc(OCc3cccc(Cl)c3)ccc12
31 | 28 | 209 |  |  |  | O=c1cc(CCl)c2ccc(OCc3cccc(Br)c3)cc2o1
32 | 23 | 100 |  |  |  | COCOc1cc(=O)oc2cc(OCc3cccc(Cl)c3)ccc12
33 |  | 7.76 | 11700 |  |  | COc1cc(=O)oc2cc(OCc3cccc(Cl)c3)ccc12
34 | 49 | 36.3 |  |  |  | COc1cc(=O)oc2cc(OCc3cccc(F)c3)ccc12
35 | 22 | 77.6 |  |  |  | CC(O)c1cc(=O)oc2cc(OCc3cccc(Cl)c3)ccc12 (centres undefined)
36 | 1.1 | 447 |  |  |  | CCCCNCc1cc(=O)oc2cc(OCc3cccc(Cl)c3)ccc12
37 |  | 5.25 | 10200 |  |  | O=c1cc(CO)c2ccc(OCc3cccc(Cl)c3)cc2o1
38 | 2 | 9120 |  |  |  | O=c1cc(O)c2ccc(OCc3ccccc3)cc2o1
39 |  | 38.9 | 282 |  |  | CC(=O)Nc1cc(=O)oc2cc(OCc3cccc(Cl)c3)ccc12
40 | 17 | 45.7 |  |  |  | N#CCOc1cc(=O)oc2cc(OCc3cccc(Cl)c3)ccc12
41 | 0 | 4070 |  |  |  | O=c1cc(Oc2ccccc2)c2ccc(OCc3cccc(Cl)c3)cc2o1
42 | 12 | 407 |  |  |  | CCCOc1cc(=O)oc2cc(OCc3cccc(F)c3)ccc12
43 |  | 8.91 | 8910 |  |  | NC(=O)COc1cc(=O)oc2cc(OCc3cccc(Br)c3)ccc12
44 | 0 |  |  |  |  | O=C(O)c1cc(=O)oc2cc(OCc3cccc(Cl)c3)ccc12

Row | inhibition at 5 min, 10 µM [1] [%] | IC50 ([2]; read-out: pIC50 (converted)) [nM] | IC50 [3] [nM] | Selectivity ratio (Rattus norvegicus) | IC50 ([2]; read-out: IC50) [nM] | Compound
45 | 14 | 234 |  |  |  | NC(=O)c1cc(=O)oc2cc(OCc3cccc(Cl)c3)ccc12
46 | 6 | 479 |  |  |  | O=c1cc(O)c2ccc(OCc3cccc(Cl)c3)cc2o1
47 | 10 | 501 |  |  |  | CN(C)C(=O)COc1cc(=O)oc2cc(OCc3cccc(Cl)c3)ccc12
48 | 5.7 |  |  |  |  | CN(C)Cc1cc(=O)oc2cc(OCc3cccc(Cl)c3)ccc12
49 | 0 | 39.8 |  |  |  | CC(=O)c1cc(=O)oc2cc(OCc3cccc(Cl)c3)ccc12
50 | 14 | 52.5 |  |  |  | O=Cc1cc(=O)oc2cc(OCc3cccc(Cl)c3)ccc12
51 | 3 | 24500 |  |  |  | CC(C)Oc1cc(=O)oc2cc(OCc3cccc(Cl)c3)ccc12
52 | 21 | 43.7 |  |  |  | O=c1cc(CCl)c2ccc(OCc3cccc(Cl)c3)cc2o1
53 |  | 7.41 | 5250 |  |  | Cc1cc(=O)oc2cc(OCc3cccc(Cl)c3)ccc12
54 | 0 | 759 |  |  |  | CCOc1cc(=O)oc2cc(OCc3ccccc3)ccc12
55 | 16 | 871 |  |  |  | O=c1cc(C(F)(F)F)c2ccc(OCc3cccc(Cl)c3)cc2o1
56 | 2.5 | 126 |  |  |  | CCOc1cc(=O)oc2cc(OCc3cccc(Br)c3)ccc12
57 | 0 |  |  |  |  | O=C(O)COc1cc(=O)oc2cc(OCc3cccc(Cl)c3)ccc12
58 | 4.4 | 417 |  |  |  | CCOC(=O)c1cc(=O)oc2cc(OCc3cccc(Cl)c3)ccc12
59 | 27 | 5.75 |  |  |  | COc1cc(=O)oc2cc(OCc3cccc(Br)c3)ccc12
60 | 11 | 33.9 |  |  |  | CNC(=O)COc1cc(=O)oc2cc(OCc3cccc(Cl)c3)ccc12
61 | 0 | 575 |  |  |  | CCCOc1cc(=O)oc2cc(OCc3ccccc3)ccc12
